In ChEMBL document CHEMBL1137768, “Synthesis and in vitro anti Mycobacterium tuberculosis activity of a series of phthalimide derivatives” (Bioorg Med Chem, 2009):
Converted amounts (≈) assume the structure as drawn.

Key:
[1] = tested on: Mycobacterium tuberculosis; assay: Antimycobacterial activity against Mycobacterium tuberculosis H37Rv ATCC 27294 after 7 days by Microplate Alamar blue assay; format: functional; details: H37Rv ATCC 27294, 168 h
How it was run: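 DMSO stocks diluted in Middlebrook 7H9 with OADC to final 0.15–250 µg/mL. Inoculum matched to McFarland No. 1, diluted 1:25, then added with compound in 96-well plates. Triplicates incubated 7 days at 37 °C, then resazurin added. Fluorescence read at 530/590 nm. MIC = lowest concentration giving 90% growth inhibition. Isoniazid standard run each time.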

J774 = assay: Cytotoxicity against mouse J774 cells after 24 hrs; format: cell-based; details: J774, 24 h
How it was run: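 J774 cells kept in RPMI with 10% FBS at 37 °C, 5% CO2, then seeded and allowed to adhere for 24 h. Exposed 24 h to compound at 625 down to 0.6 (twofold series). Resazurin added for 6 h and fluorescence read at 530/590 nm. IC50 taken as concentration giving 50% viability relative to control.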

| SMILES | MIC [1] [µg/mL] | IC50 (J774) [µg/mL] |
| --- | --- | --- |
| O=C1c2ccccc2C(=O)N1c1ccc(S(=O)(=O)c2ccc(N3C(=O)c4ccccc4C3=O)cc2)cc1 | > 250 | – |
| N=C(N)NS(=O)(=O)c1ccc(N2C(=O)c3ccccc3C2=O)cc1 | 125 (≈ 363 µM) | – |
| NS(=O)(=O)c1ccc(N2C(=O)c3ccccc3C2=O)cc1 | > 250 | – |
| O=C1c2ccccc2C(=O)N1c1ccc(S(=O)(=O)Nc2ccccn2)cc1 | > 250 | – |
| Nc1ccc(S(=O)(=O)c2ccc(N3C(=O)c4ccccc4C3=O)cc2)cc1 | 7.8 (≈ 20.6 µM) | 312 (≈ 826 µM) |
| Cc1cc(NS(=O)(=O)c2ccc(N3C(=O)c4ccccc4C3=O)cc2)no1 | 125 (≈ 326 µM) | – |
| COc1cnc(NS(=O)(=O)c2ccc(N3C(=O)c4ccccc4C3=O)cc2)nc1 | > 250 | – |
| NNC(=O)c1ccncc1 [ISONIAZID] | 0.02 (≈ 0.146 µM) | – |
| Cc1ccnc(NS(=O)(=O)c2ccc(N3C(=O)c4ccccc4C3=O)cc2)n1 | > 250 | – |
| O=C(NN1C(=O)c2ccccc2C1=O)c1ccncc1 | 5 (≈ 18.7 µM) | 625 (≈ 2340 µM) |
| Cc1cc(C)nc(NS(=O)(=O)c2ccc(N3C(=O)c4ccccc4C3=O)cc2)n1 | > 250 | – |
| O=C1c2ccccc2C(=O)N1c1ccc(S(=O)(=O)Nc2ncccn2)cc1 | 3.9 (≈ 10.3 µM) | 312 (≈ 822 µM) |
